Here are results for six molecules from ChEMBL document CHEMBL1157298, “Bioactive dammarane triterpenes from the mangrove plant Bruguiera gymnorrhiza” (J Nat Prod, 2006).

Calls of active or inactive are those of the source. No cut-off for these calls is given here.

In data set [1] the test system is HepG2. Description: Induction of ARE in human HepG2 cells by luciferase assay. The format is functional, cell-based. The gist of the method:
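Stably transfected HepG2 cells carrying an ARE-luciferase reporter. EC50 is the concentration giving activation halfway between the DMSO-control baseline and the maximum response at 20 µg/mL.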

Data set [2] deals with Prostaglandin G/H synthase 1 (Homo sapiens) (UniProt P23219). Nature of the data set: Inhibition of COX1. The gist of the method:
(§1)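 COX-1 and COX-2 activity read out as PGE2 production. Indomethacin served as the positive control.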

Data set [3] deals with HepG2. Description: Inhibition of TPA-induced NF-kappaB activation in human HepG2 cells by luciferase assay. The data set is classed as functional, cell-based. The method in brief: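 NFκB-luciferase reporter construct activated with TPA (phorbol ester). IC50 is the concentration that reduces TPA-activated NFκB luciferase activity by 50%.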
Data set [4] deals with HepG2. Nature of the data set: Cytotoxicity against human HepG2 cells. The format is cell-based.
In data set [5] the target is T1, Prostaglandin G/H synthase 2 (Homo sapiens, UniProt P35354).
T1 sequence (P35354 whole entry): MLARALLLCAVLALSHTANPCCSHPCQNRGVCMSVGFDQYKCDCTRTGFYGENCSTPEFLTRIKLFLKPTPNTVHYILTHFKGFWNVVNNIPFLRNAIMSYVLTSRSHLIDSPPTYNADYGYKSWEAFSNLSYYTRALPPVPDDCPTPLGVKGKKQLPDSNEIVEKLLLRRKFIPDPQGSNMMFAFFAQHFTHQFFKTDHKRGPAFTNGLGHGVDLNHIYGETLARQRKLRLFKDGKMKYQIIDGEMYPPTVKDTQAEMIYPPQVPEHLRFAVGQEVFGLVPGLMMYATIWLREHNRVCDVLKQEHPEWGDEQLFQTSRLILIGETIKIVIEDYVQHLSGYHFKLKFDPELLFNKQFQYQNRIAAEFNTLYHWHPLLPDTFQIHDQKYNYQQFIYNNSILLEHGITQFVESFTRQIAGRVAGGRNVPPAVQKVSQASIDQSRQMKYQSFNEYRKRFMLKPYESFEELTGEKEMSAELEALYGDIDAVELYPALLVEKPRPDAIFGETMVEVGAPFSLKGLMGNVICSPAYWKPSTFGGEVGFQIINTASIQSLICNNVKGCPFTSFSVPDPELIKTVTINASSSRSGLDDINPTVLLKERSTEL
Description: (§2) Inhibition of COX2. The gist of the method:
as §1

Data set [6] deals with T2, Prostaglandin G/H synthase 2 (Homo sapiens) (UniProt P35354).
T2 sequence (whole entry): T1 sequence (P35354 whole entry)
Described as §2. The gist of the method: as §1

Chain of Prostaglandin G/H synthase 1 (Homo sapiens) (P23219 whole entry): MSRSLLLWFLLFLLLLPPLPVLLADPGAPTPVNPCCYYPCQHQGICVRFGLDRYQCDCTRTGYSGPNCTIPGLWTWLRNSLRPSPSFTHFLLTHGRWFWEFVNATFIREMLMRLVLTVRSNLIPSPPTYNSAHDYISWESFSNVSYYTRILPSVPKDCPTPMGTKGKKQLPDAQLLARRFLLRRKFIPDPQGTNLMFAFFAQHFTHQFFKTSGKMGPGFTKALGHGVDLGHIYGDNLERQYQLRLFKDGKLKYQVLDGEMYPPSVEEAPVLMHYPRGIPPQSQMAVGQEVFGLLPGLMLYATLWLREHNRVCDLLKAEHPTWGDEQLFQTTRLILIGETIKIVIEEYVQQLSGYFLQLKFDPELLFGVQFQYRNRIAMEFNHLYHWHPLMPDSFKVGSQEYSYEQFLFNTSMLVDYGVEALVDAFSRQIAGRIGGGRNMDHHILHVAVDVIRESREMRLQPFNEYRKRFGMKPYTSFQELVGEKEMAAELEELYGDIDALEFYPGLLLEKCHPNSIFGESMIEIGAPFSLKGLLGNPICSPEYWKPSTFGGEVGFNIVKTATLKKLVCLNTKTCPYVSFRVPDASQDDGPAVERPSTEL

Usually EC50 stands for the concentration that produces a half-maximal response. Higher therefore signals a need for much substance. Molecule `O=c1cc(-c2ccc(Br)cc2)oc2ccccc12` gave an EC50 in the data set on HepG2 [1] of 30 µM.
The same measure, in the same setting: to `O=c1cc(-c2ccccc2)oc2ccc3ccccc3c12` [BETA-NAPHTHOFLAVONE] belongs 8 µM.
The IC50 is the midpoint of a concentration-inhibition curve. A lower IC50 goes with higher potency. As for `CCCCCCCCCCCCCCCCCC(=O)O[C@H]1C[C@@H](O)[C@]2(C)[C@H]3CC[C@@H]4[C@@H]([C@@](C)(O)CCC=C(C)C)CC[C@@]4(C)[C@]3(C)CC[C@H]2C1(C)C` [BRUGUIERIN A], in data set [2], the result was inactive. In addition, the IC50 was determined as 1.4 µM in the data set with HepG2 [3] and 0.37 µM in data set [5]. In the data set with HepG2 [1], this molecule had a concentration for a half-maximal effect (EC50) of 7.8 µM. Besides, the Activity entry in the data set on HepG2 [4] was “Non-toxic”.
In the case of `CCCCCCCCCCCCCCCCCC(=O)O[C@H]1CC[C@]2(C)[C@H]3[C@H](O)C[C@@H]4[C@@H]([C@@](C)(O)CCC=C(C)C)CC[C@@]4(C)[C@]3(C)CC[C@H]2C1(C)C` [BRUGUIERIN B], the outcome in data set [2] and in data set [6] was inactive. In the data set on HepG2 [1], this molecule yielded an EC50 of 9.4 µM. Also, the Activity entry with HepG2 [4] is listed as “Non-toxic”.
`CCCCCCCCCCCCCCCCCC(=O)O[C@H]1C[C@@H](O)[C@]2(C)[C@H]3CC[C@@H]4[C@@H]([C@@](C)(O)C/C=C/C(C)(C)OO)CC[C@@]4(C)[C@]3(C)CC[C@H]2C1(C)C` [BRUGUIERIN C]: the outcome in data set [2] and in data set [6] was inactive. The half-maximal effective concentration (EC50) with HepG2 [1] came out at 15.7 µM. Further, the Activity entry in the data set on HepG2 [4] is reported as “Non-toxic”.
The molecule `C[S+]([O-])CCCCN=C=S` (stereo unspecified) [SULFORAPHANE] registered a half-maximal effective concentration (EC50) in the data set with HepG2 [1] of 4 µM.
